For assay [1], the species on record is Bos taurus. Put plainly: Agonist activity at GPER in BCAEC assessed as increase in nitric oxide production at 1 uM incubated for 10 mins by nitrate/nitrite fluorometric assay relative to untreated (-)-epicatechin. In outline:
(§1)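 BCAEC given 1 μM ligand for 10 min, with 1 μM (−)-epicatechin as reference; GPER blockade by 30 min pre-incubation with 1 μM G15 before ligand. Nitrates/nitrites in supernatant measured as surrogate of NO synthesis. Values normalized to control (set to 1) or to Epi (100%). Mean ± SEM, n=5 per group.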

The species named for assay [2] is Bos taurus. Kind of assay: Agonist activity at GPER in BCAEC assessed as increase in eNOS Ser1179 phosphorylation at 1 uM incubated for 10 mins by Western blot relative to untreated (-)-epicatechin. In outline: (§2)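 Bovine coronary artery endothelial cells stimulated 10 min with 1 μM ligand; (−)-epicatechin at 1 μM as reference. For GPER blockade, cells pre-incubated 30 min with G15 (1 μM) before ligand. Ser1179-phosphorylated eNOS immunodetected by Western blot. Control set to 1, or Epi set to 100% with derivatives expressed as percent of Epi. Mean ± SEM, n=5 per group.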
A general note: In western blotting, separated proteins are transferred to a membrane and probed.

The species named for assay [3] is Bos taurus. Put plainly: Agonist activity at GPER in BCAEC assessed as increase in nitric oxide production at 1 uM pre-incubated with 1 uM GPER antagonist G15 for 30 mins followed by compound incubation for 10 mins by nitrate/nitrite fluorometric assay relative to untreated control. Details: scale not given: the % may be the effect or the level left. Summed up:
as §1

For assay [4], the species on record is Bos taurus. Put plainly: Agonist activity at GPER in BCAEC assessed as increase in eNOS Ser1179 phosphorylation at 1 uM pre-incubated with 1 uM GPER antagonist G15 for 30 mins followed by compound incubation for 10 mins by Western blot relative to untreated control. Details: scale not given: the % may be the effect or the level left. Summed up: as §2
The species entered for assay [5] is Bos taurus. Put plainly: Binding affinity to GPER in BCAEC protein extracts using compound loaded on to affinity chromatography Agarose columns incubated overnight at 4 degC with mild tumbling by Coomassie-blue staining based SDS-PAGE and Western blot method. Summed up: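 Propargyl derivative coupled to agarose-azide beads by click chemistry; coupling gauged by fluorescence of washings against an external calibration curve. Three control columns lacked ligand and/or copper sulfate/ascorbate. BCAEC protein extract (0.8–1.0 mg) loaded, overnight 4 °C with mild tumbling. Washed with 5 mM EDTA/0.5% SDS/250 mM NaCl in PBS pH 7.5, then PBS. Eluted in PBS with 8 M urea, concentrated, run on SDS-PAGE with Coomassie staining. Western blot used monoclonal GPER antibody.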

Activity calls are given as the source filed them. The calls are words filed in the database; no cut-off is given here.

For `C#CCOc1cc(OCC#C)c2c(c1)O[C@H](c1ccc(OCC#C)c(OCC#C)c1)[C@H](O)C2`, the Activity in the assay filed under Bos taurus [1] stood at 107%; in the assay filed under Bos taurus [2] it was 111%; in the assay listed under Bos taurus [3], 63.6%; in the assay filed under Bos taurus [4], 57.4%.

With `CS(=O)(=O)O[C@@H]1Cc2c(O)cc(O)cc2O[C@@H]1c1ccc(O)c(O)c1`, the Activity in the assay filed under Bos taurus [1] was determined as 54.5%; in the assay filed under Bos taurus [2] it was 64.8%; in the assay filed under Bos taurus [3] it was 41.8%; in the assay filed under Bos taurus [4], 53%.

Consider `C#CCO[C@@H]1Cc2c(O)cc(O)cc2O[C@@H]1c1ccc(O)c(O)c1`, for which the Activity stood at 142% in the assay listed under Bos taurus [1], 137% in the assay filed under Bos taurus [2], 70.9% in the assay filed under Bos taurus [3] and 59.3% in the assay filed under Bos taurus [4].

Turning to `Oc1cc(O)c2c(c1)O[C@H](c1ccc(O)c(O)c1)[C@H](O)C2`, the Activity in the assay listed under Bos taurus [3] was 60%; in the assay filed under Bos taurus [4] it was 55.6%. For the same molecule, the outcome in the assay filed under Bos taurus [5] was Active.

For the molecule `C#CCOc1cc(OCC#C)c2c(c1)O[C@H](c1ccc(OCC#C)c(OCC#C)c1)[C@H](OCC#C)C2`, the Activity in the assay filed under Bos taurus [1] is 102%; in the assay listed under Bos taurus [2] it was 92.6%; in the assay filed under Bos taurus [3] it was 60%; in the assay filed under Bos taurus [4], 54.8%.

These data come from ChEMBL document CHEMBL4184234, “Synthesis of novel (-)-epicatechin derivatives as potential endothelial GPER agonists: Evaluation of biological effects” (Bioorg Med Chem Lett, 2018).
